Assays:
PSMA [1] = settings: cited from earlier work
PSMA [2] = settings: read-out: Kd to PSMA; cited from earlier work
[3] = cited from earlier work
[4] = test system: PSMA-positive prostate cancer C4–2 cells; experiment: Cellular uptake of the micelle in cell monolayers; type: cell-based; settings: 0.5 and 1 h incubation
How it was run: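 C4–2 cells seeded at 2×10^5 per well 24 h ahead. They were exposed at 37°C for 0.5 and 1 h to micelles with or without the PSMA ligand, or to free test compound. Cells were then PBS-washed and RIPA-lysed. Part of the lysate went to BCA protein assay; the rest was treated with 4N NaOH (RT, 1 h), neutralised with phosphate buffer and DCM-extracted. Uptake was normalised to total protein; mean ± SD, n = 3.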

O=C(O)CCC(NC(=O)NC(CCC(=O)O)C(=O)O)C(=O)O (centres unmarked) [DUPA, 2-[3-(1,3-dicarboxypropyl)ureido]pentanedioic acid]
IC50 (PSMA [1]; read-out: IC50 towards PSMA): 47 nM
Ki (PSMA [1]; read-out: Ki towards PSMA): 8 nM
Kd (PSMA [2]): 14 nM

CO[C@H]1C(=O)[C@]2(C)[C@@H](OC)C[C@H]3OC[C@@]3(OC(C)=O)[C@H]2[C@H](OC(=O)c2ccccc2)[C@]2(O)C[C@H](OC(=O)[C@H](O)[C@@H](NC(=O)OC(C)(C)C)c3ccccc3)C(C)=C1C2(C)C [cabazitaxel, Cabazitaxel]
water solubility [3]: very low
cellular uptake, rank among groups [4]: lowest uptake

Source: publication PMC7423752 (Acta biomaterialia, 2020)
